High-throughput results deposited in PubChem by Broad Institute.
ARNT TACC3 PPI – disruptors of ARNT/TACC3 protein interaction, primary screen, biochemical, AlphaScreen, single concentration. Transforming acidic coiled-coil-containing protein 3 (Homo sapiens), Q9Y6A5. AlphaScreen His-ARNT PAS-B/GST-TACC3 binding, luminescence; TACC3 fragment carries E629A point mutation. AID 623870, 2012. 0.66% of 390,000 active. inhibition, % at 9.99 µM;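 active = mean inhibition of replicates at least 50% and at least half of replicates each reaching 50%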;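 note: 0% = complete ARNT plus TACC3 wells and 100% = ARNT alone without TACC3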
CAL PDZ FP-1 – untagged CAL PDZ binding inhibitors, primary screen, biochemical, fluorescence polarization, HTS | Golgi-associated PDZ and coiled-coil motif-containing protein (Homo sapiens), Q9HD26 | purified CAL PDZ, TMR-peptide fluorescence polarization, 1 h | 0.92% of 300,000 active | inhibition, % at 24.9 µM | AID 602252, 2012;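 active = mean inhibition of at least 30% with at least half of replicates also reaching 30%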;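 note: 0% = DMSO neutral control and 100% = excess unlabeled competitor peptide PRC23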
DYRK1A inh – rat Dyrk1A kinase inhibitors, primary screen, biochemical, single point, plate reader. Dual specificity tyrosine-phosphorylation-regulated kinase 1A (Rattus norvegicus), Q63470. ADP-Glo luminescence, NFATc1 peptide. inhibition, % at 12.5 µM. 0.43% of 310,000 active. AID 504441, 2011; in the data active = inhibition above about 50%;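 note: plate controls were vehicle with enzyme for no effect and no enzyme for full effect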
CAL PDZ FP-2 – CAL PDZ peptide-binding inhibitors, primary screen, biochemical, fluorescence polarization, Cer-tagged CAL PDZ, HTS; inhibition, % at 20 µM; purified CAL PDZ, TMR-peptide fluorescence polarization, 1 h; Golgi-associated PDZ and coiled-coil motif-containing protein (Homo sapiens), Q9HD26; 0.02% of 330,000 active;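 active = highest replicate inhibition of at least 40%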;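 note: plate controls were DMSO neutral control wells for no effect and unlabeled competitor peptide control wells for full effect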
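System: purified tagged CAL PDZ domain construct (CerCALP). Schedule: 1 h incubation at room temperature before polarization reading. Medium: 25 mM sodium phosphate pH 7.4, 150 mM NaCl, TCEP, IgG, Thesit. Read-out: percent inhibition from loss of millipolarization. Measured by: FP readout, S and P plane fluorescence. Probe or stimulus: fluorescent TMR peptide probe.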
Numbers without * were called inactive; . = no result given; + = active, no number. Compounds with a hit are over-represented: about 1.4% of the library has one in this group of screens.

SMILES | ARNT TACC3 PPI | CAL PDZ FP-1 | DYRK1A inh | CAL PDZ FP-2
Cc1ccc2nc(Cl)cc(=O)n2c1 | -11 | -2 | . | 0
COC(=O)N=Nc1c(O)[nH]c2ccc(Br)cc12 | -1 | -1 | 1 | -3
COc1ccc(C2CC(=O)Oc3c(C(CCN4CCCC(C)C4)c4ccc(N(C)C)cc4)c(OC)cc(OC)c32)cc1 (configuration not stated) | 20 | -3 | 0 | -1
Cc1ccc(C)c(NC(=O)CN(C)C(=O)c2ccc3c(=O)n4c(nc3c2)CCC4)c1 | -3 | 49* | -3 | -1
Cc1cc([N+](=O)[O-])nn1Cn1nc([N+](=O)[O-])cc1C | 20 | -9 | 5 | -1
S=c1[nH]nc(-c2ccccn2)n1/N=C/c1c(Cl)cccc1Cl | 79* | 6 | 16 | 0
C[C@H]1CN([C@@H](C)CO)C(=O)c2cc(-c3ccccc3F)cnc2O[C@@H]1CN(C)C(=O)NC1CCCC1 | -5 | . | . | .
CCCCCC(=O)NC(=S)Nc1ccc2oc(=O)ccc2c1 | -4 | 86* | 3 | -1
Cc1ccc(S(=O)(=O)N[C@H]2CC[C@H](CC(=O)N3CCC(Cc4ccccc4)CC3)O[C@@H]2CO)cc1 | -3 | . | . | .
Cc1ccc(NC(=O)Cc2ccccc2)cc1S(=O)(=O)N1CCOCC1 | -4 | 30* | -1 | 0
CN(C)c1ccc2c(c1)[C@H]1C[C@@H](CC(=O)NCc3ccc4c(c3)OCO4)O[C@@H](CO)[C@H]1O2 | 4 | . | . | .
O=C1/C(=C/c2cccnc2)Oc2cc(OS(=O)(=O)c3ccc(F)cc3)ccc21 | 60* | -2 | 2 | .
CC(=O)n1c2ccccc2c2nc3ccccc3nc21 | -6 | -6 | 0 | -15
C[C@@H]1CCCCO[C@@H](CN(C)Cc2ccccc2)[C@@H](C)CN([C@@H](C)CO)C(=O)c2cc(NC(=O)Cc3ccccc3)ccc2O1 | -3 | . | . | .
COc1ccccc1/C=C/C=N/n1c(-c2ccccn2)n[nH]c1=S | 65* | -4 | . | 0
COc1ccc(NC(=O)Cn2nc(C)c3ccccc3c2=O)cc1 | -3 | 37* | 10 | 33
COc1cccc(OC)c1C(=O)Nc1cccc(C(C)=O)c1 | -10 | 53* | 2 | -2
COC(=O)[C@H](C)N(Cc1ccc(Cl)c(Cl)c1)S(=O)(=O)CCN1CCCC1 | 2 | 35* | 11 | -1
Cc1[nH][nH]c(=O)c1C(c1c(C)[nH][nH]c1=O)c1cn(C)c2ccccc12 | 36 | 6 | 20 | 0
CCS(=O)(=O)Nc1ccc2c(c1)C(=O)N(C)C[C@H](OC)[C@H](C)CN(C(=O)C1CCC1)[C@H](C)CO2 | -3 | . | . | .
CCCC#Cc1cnc2c(c1)C(=O)N([C@@H](C)CO)C[C@H](C)[C@@H](CN(C)S(C)(=O)=O)O2 | -8 | . | . | .
Cc1cccc(NC2=C(NC(=O)c3ccccc3)C(=O)c3ccccc3C2=O)c1 | 39* | 1 | 2 | 1
Cc1cc(Cl)cc(C)c1OCC(=O)NC1CCCCCC1 | . | 48* | -5 | 0
COc1cccc(NC(=O)Nc2ccc3c(c2)C(=O)N(C)[C@H]2CC[C@H](CC(=O)O)O[C@@H]2CO3)c1 | 1 | . | . | .
O=C(COC(=O)c1cc(S(=O)(=O)N2CCOCC2)ccc1F)c1ccccc1 | . | 43* | 0 | -1
C[C@@H]1CCCCO[C@@H](CN(C)S(C)(=O)=O)[C@H](C)CN([C@@H](C)CO)C(=O)c2cc(NS(=O)(=O)c3ccc(Cl)cc3)ccc2O1 | 2 | . | . | .
CC1(C)CCC(=NNC(N)=S)CC1 | 21* | -2 | 1 | 0
COc1cccc(NC(=O)c2ccc3nsnc3c2)c1 | . | 49* | 1 | -2
